Experimental data taken from ChEMBL document CHEMBL4043120 (Bioorg Med Chem, 2017).
The source made the active and inactive calls. The calls are words filed in the database; no cut-off is given here.

Columns and labels:
[1] = target: T1, Histone-lysine N-methyltransferase EHMT1 (Homo sapiens) (UniProt Q9H9B1); assay: Inhibition of EHMT1 (unknown origin) at 200 uM preincubated for 5 mins followed by SAM and biotinylated H3K9 peptide addition measured after 120 mins by HTRF assay relative to control
T1 sequence (whole entry): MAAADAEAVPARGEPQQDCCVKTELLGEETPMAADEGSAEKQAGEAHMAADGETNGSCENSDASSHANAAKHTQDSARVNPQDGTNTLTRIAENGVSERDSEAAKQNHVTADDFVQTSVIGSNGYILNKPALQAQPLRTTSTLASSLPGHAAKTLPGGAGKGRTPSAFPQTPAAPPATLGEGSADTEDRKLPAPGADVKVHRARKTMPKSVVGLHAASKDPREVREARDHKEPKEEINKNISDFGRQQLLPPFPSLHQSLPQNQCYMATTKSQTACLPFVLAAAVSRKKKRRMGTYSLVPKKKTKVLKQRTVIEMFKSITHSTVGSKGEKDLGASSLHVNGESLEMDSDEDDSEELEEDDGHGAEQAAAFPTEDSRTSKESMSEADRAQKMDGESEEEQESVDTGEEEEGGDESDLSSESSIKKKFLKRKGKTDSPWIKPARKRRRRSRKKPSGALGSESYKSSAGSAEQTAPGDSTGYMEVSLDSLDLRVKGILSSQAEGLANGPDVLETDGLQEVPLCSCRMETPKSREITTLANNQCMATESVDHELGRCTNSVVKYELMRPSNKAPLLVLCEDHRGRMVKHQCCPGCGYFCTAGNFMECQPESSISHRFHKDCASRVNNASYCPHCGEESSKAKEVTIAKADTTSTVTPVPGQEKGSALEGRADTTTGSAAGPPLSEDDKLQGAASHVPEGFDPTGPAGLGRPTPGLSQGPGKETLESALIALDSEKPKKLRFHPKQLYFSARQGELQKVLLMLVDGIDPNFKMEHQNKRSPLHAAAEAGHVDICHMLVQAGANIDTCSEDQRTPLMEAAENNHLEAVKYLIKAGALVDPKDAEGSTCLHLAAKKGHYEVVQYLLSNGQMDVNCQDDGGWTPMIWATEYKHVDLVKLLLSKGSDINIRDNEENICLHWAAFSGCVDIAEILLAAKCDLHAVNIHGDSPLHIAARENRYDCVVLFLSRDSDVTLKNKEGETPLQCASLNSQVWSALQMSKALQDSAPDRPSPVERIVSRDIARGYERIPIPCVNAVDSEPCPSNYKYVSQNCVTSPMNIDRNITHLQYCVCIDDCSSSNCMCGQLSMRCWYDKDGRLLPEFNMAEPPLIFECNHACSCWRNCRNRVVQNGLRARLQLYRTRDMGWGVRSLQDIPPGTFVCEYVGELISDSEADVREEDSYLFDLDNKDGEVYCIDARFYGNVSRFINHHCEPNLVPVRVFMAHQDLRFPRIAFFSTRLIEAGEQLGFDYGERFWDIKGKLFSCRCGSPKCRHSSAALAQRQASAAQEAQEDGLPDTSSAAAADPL
In short: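 Final EHMT1 0.4 nM, biotinylated unmethylated H3(1-21)K9 peptide 150 nM, SAM 6 μM in 50 mM Tris-HCl pH 8.8, 50 mM NaCl, 1 mM DTT, 0.01% Tween-20; samples at 200 μM, 1% DMSO final. Detection by Eu-antibody plus streptavidin-XL665, 60 min. HTRF read: excitation 320 or 340 nm, emission 665/620 nm.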

[2] = target: T2, Histone-lysine N-methyltransferase EHMT2 (Homo sapiens) (UniProt Q96KQ7); assay: Inhibition of EHMT2 (unknown origin) at 400 uM preincubated for 15 mins followed by SAM and biotinylated H3K9 peptide addition measured after 30 mins by TR-FRET assay relative to control
T2 sequence (whole entry): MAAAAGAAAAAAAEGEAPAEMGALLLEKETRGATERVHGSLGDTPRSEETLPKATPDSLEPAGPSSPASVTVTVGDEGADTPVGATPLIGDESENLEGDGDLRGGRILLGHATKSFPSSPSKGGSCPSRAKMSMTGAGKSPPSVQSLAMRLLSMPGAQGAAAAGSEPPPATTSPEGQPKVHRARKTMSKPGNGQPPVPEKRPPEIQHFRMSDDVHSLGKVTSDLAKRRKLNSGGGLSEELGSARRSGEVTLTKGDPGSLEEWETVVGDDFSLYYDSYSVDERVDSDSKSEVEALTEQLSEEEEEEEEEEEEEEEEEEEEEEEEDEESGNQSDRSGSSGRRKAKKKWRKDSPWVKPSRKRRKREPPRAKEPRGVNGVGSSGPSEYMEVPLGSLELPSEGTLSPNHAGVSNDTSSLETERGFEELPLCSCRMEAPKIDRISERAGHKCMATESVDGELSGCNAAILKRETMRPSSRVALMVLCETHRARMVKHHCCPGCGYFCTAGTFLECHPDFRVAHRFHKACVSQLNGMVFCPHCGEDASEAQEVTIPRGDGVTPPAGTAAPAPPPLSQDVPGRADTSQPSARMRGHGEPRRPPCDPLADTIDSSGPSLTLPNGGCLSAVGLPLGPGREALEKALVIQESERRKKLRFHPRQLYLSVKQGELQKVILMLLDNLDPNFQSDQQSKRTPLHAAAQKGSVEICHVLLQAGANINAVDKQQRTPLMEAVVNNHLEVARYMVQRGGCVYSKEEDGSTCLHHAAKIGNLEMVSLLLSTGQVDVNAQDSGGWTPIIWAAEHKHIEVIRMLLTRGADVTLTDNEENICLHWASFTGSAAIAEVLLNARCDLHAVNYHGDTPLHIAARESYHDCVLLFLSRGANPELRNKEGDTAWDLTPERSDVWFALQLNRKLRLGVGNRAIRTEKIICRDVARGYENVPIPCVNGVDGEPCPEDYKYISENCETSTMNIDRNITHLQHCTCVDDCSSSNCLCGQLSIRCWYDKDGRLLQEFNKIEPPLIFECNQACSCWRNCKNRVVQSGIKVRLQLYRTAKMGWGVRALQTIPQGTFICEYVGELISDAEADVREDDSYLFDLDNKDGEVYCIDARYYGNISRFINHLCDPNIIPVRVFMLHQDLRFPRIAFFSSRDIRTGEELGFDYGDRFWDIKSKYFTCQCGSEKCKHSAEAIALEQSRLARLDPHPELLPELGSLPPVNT
In short: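 Single-point EHMT2 screen at 400 μM, 1% DMSO. Final 0.6 nM EHMT2, 0.5 µM biotinylated H3(1-21)K9 peptide, 3 µM SAM in 50 mM Tris-HCl pH 9.0, 50 mM NaCl, 1 mM DTT, 0.01% Tween-20. Detection 60 min with final 2 nM Eu-antibody, 50 nM ULight-streptavidin, 0.0001% poly-L-lysine. TR-FRET read at 665/620 nm.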

[3] = target: T1, Histone-lysine N-methyltransferase EHMT1 (Homo sapiens); assay: (§1) Inhibition of EHMT1 (unknown origin) preincubated for 5 mins followed by SAM and biotinylated H3K9 peptide addition measured after 120 mins by HTRF assay
In short: (§2)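 Final 0.4 nM enzyme, 150 nM biotinylated H3(1-21)K9 peptide, 6 μM SAM, pH 8.8 Tris buffer, 1% DMSO. Eu-antibody/SA-XL665 HTRF read at 665/620 nm. Mean±SEM of 3-4 independent experiments in triplicate.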

[4] = target: T3, Histone-lysine N-methyltransferase EHMT1 (Homo sapiens, UniProt Q9H9B1); assay: as §1; in short: as §2
T3 sequence (Q9H9B1 whole entry): T1 sequence (whole entry)

[5] = target: T2, Histone-lysine N-methyltransferase EHMT2 (Homo sapiens); assay: (§3) Inhibition of EHMT2 (unknown origin) preincubated for 15 mins followed by SAM and biotinylated H3K9 peptide addition measured after 30 mins by TR-FRET assay
[6] = target: Protein arginine N-methyltransferase 1 (Homo sapiens) (UniProt Q99873); assay: Inhibition of PRMT1 (unknown origin) at 400 uM preincubated for 5 mins followed by SAM and H4 (1 to 25 residues) peptide addition measured after 1 hr by HTRF assay relative to control
Protein arginine N-methyltransferase 1 (Homo sapiens), sequence (Q99873 whole entry, looked up, the tested form may be a part): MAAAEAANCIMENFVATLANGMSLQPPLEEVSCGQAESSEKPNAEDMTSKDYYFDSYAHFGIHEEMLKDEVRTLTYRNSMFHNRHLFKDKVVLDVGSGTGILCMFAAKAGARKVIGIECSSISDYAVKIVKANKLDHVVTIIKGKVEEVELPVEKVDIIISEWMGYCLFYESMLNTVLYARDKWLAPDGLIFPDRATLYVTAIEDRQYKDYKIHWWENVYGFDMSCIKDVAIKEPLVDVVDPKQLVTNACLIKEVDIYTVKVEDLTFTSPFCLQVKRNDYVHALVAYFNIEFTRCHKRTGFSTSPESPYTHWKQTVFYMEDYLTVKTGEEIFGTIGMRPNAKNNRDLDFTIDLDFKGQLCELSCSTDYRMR

[7] = target: T4, Histone-lysine N-methyltransferase EHMT2 (Homo sapiens, UniProt Q96KQ7); assay: as §3
T4 sequence (Q96KQ7 whole entry): T2 sequence (whole entry)

HL-60 = assay: Antiproliferative activity against human HL60 cells at 200 uM after 72 hrs by CCK8 assay relative to control; type: functional; settings: HL-60, 72 h
MDA-MB-231 = assay: Antiproliferative activity against human MDA-MB-231 cells at 200 uM after 72 hrs by sulforhodamine B assay relative to control; type: functional; settings: MDA-MB-231, 72 h
[8] = target: T3, Histone-lysine N-methyltransferase EHMT1; assay: Inhibition of EHMT1 (unknown origin)

| SMILES | inhibition [1] | inhibition [2] | inhibition [3] | IC50 ([4]; read-out: IC50) | inhibition [5] | inhibition [6] | IC50 [7] | IC50 [4] | IC50 [8] | inhibition at 200 µM (HL-60) | inhibition at 200 µM (MDA-MB-231) |
| --- | --- | --- | --- | --- | --- | --- | --- | --- | --- | --- | --- |
| Nc1ncnc2c1ncn2[C@@H]1O[C@H](C[C@@H](N)CC2CC2)[C@@H](O)[C@H]1O | 88.9% | 77.6% | Dose-dependent effect | 21.8 µM | Dose-dependent effect | inactive | 39.6 µM | – | – | 37.9 to 38.4% | 41.4% |
| COc1cc2nc(N3CCCN(C)CC3)nc(NC3CCN(Cc4ccccc4)CC3)c2cc1OC | – | – | – | – | – | – | – | – | – | 81.8% | 87.2% |
| Nc1ncnc2c1ncn2[C@@H]1O[C@H](C[C@@H](N)CC[C@H](N)C(=O)O)[C@@H](O)[C@H]1O [SINEFUNGIN] | 100% | 79.5% | Dose-dependent effect | 28.4 µM | Dose-dependent effect | – | – | – | 0.1 to 20 µM | 41% | 42.8% |
| Nc1ncnc2c1ncn2[C@@H]1O[C@H](C[C@H](N)CC2CCC2)[C@@H](O)[C@H]1O | 53.2% | 44% | Dose-dependent effect | 115 µM | Dose-dependent effect | – | – | – | – | – | – |
| Nc1ncnc2c1ncn2[C@@H]1O[C@H](C[C@@H](N)CCC2CCCCC2)[C@@H](O)[C@H]1O | 40.9% | 42.7% | Dose-dependent effect | – | Dose-dependent effect | – | – | – | – | – | – |
| Nc1ncnc2c1ncn2[C@@H]1O[C@H](C[C@H](N)CC2CC2)[C@@H](O)[C@H]1O | 52.2% | 65.7% | Dose-dependent effect | – | Dose-dependent effect | 20% | 67.2 µM | – | – | – | – |
| Nc1ncnc2c1ncn2[C@@H]1O[C@H](C[C@@H](N)CC2CCC2)[C@@H](O)[C@H]1O | 69.7% | 58.9% | Dose-dependent effect | 47.7 µM | Dose-dependent effect | inactive | 169 µM | – | – | – | – |
| Nc1ncnc2c1ncn2[C@@H]1O[C@H](C[C@H](N)CCC2CCCCC2)[C@@H](O)[C@H]1O | 46.3% | 47.8% | Dose-dependent effect | – | Dose-dependent effect | – | – | – | – | – | – |

More lines, main results first:

| inhibition [1] | inhibition [2] | inhibition [3] | IC50 ([4]; read-out: IC50) | inhibition [5] | inhibition [6] | IC50 [7] | IC50 [4] | IC50 [8] | SMILES | inhibition at 200 µM (HL-60) | inhibition at 200 µM (MDA-MB-231) |
| --- | --- | --- | --- | --- | --- | --- | --- | --- | --- | --- | --- |
| 58.1% | 45.3% | Dose-dependent effect | 146 µM | Dose-dependent effect | inactive | – | – | – | Nc1ncnc2c1ncn2[C@@H]1O[C@H](C[C@H](N)CC2CCCCC2)[C@@H](O)[C@H]1O | – | – |
| 12.5% | 43.6% | Dose-dependent effect | – | Dose-dependent effect | – | – | – | – | Nc1ncnc2c1ncn2[C@@H]1O[C@H](C[C@H](N)CC2CCCC2)[C@@H](O)[C@H]1O | – | – |
| inactive | 31.9% | Dose-dependent effect | – | Dose-dependent effect | – | – | Not Active | – | CN(CC1CCCCC1)C[C@H]1O[C@@H](n2cnc3c(N)ncnc32)[C@H](O)[C@@H]1O | – | – |
| 72.7% | 43.7% | Dose-dependent effect | 204 µM | Dose-dependent effect | inactive | – | – | – | Nc1ncnc2c1ncn2[C@@H]1O[C@H](C[C@@H](N)CC2CCCCC2)[C@@H](O)[C@H]1O | – | – |
| 75.7% | 55.3% | Dose-dependent effect | 95.1 µM | Dose-dependent effect | inactive | 191 µM | – | – | Nc1ncnc2c1ncn2[C@@H]1O[C@H](C[C@@H](N)CC2CCCC2)[C@@H](O)[C@H]1O | – | – |
| inactive | 19.8% | Dose-dependent effect | – | Dose-dependent effect | – | – | Not Active | – | CCCN(CC1CCCCC1)C[C@H]1O[C@@H](n2cnc3c(N)ncnc32)[C@H](O)[C@@H]1O | – | – |
| 24.1% | 39.1% | Dose-dependent effect | – | Dose-dependent effect | – | – | – | – | CCN(CC1CCCCC1)C[C@H]1O[C@@H](n2cnc3c(N)ncnc32)[C@H](O)[C@@H]1O | – | – |
